One assay deals with Prothrombin (Bos taurus) (UniProt P00735). The assay can be described thus: Inhibitory activity against thrombin.
Another assay concerns the target Serine protease 1 (Homo sapiens, UniProt P07477). Description: Inhibitory activity against trypsin. The method in brief: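 Trypsin 93 ng/mL hydrolysing Bz-Phe-Val-Arg-pNA 0.125 mg/mL, 0.1 M Tris-HCl pH 7.4, 25 °C. […] Varying peptide concentrations, 5-min preincubation. IC50 is the concentration producing 50% inhibition of activity against a blank control.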
Assay [1] in a line: Selectivity was expressed as the ratio is IC 50 of plasmin / thrombin. In outline: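 Ratio of plasmin IC50 to thrombin IC50. Amidolytic assays at 25 °C in 0.1 M Tris-HCl (pH 7.4):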
For another assay, the target named is Plasminogen (Homo sapiens, UniProt P00747). The assay can be described thus: Inhibitory activity against plasmin.
Assay [2] has as its target Coagulation factor X (Bos taurus) (UniProt P00743). Description: Inhibitory activity against factor Xa.
The nature of assay [3]: Selectivity was expressed as the ratio is IC 50 of t-PA / thrombin. The method in brief:
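Ratio of t-PA IC50 to thrombin IC50. Amidolytic assays in 0.1 M Tris-HCl (pH 7.4) at 25 °C: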

pIC50: −log10 of the molar value. Where a SMILES comes first, the peptide text is derived from it. [ ]: non-standard residue; d: D form. The star is where a group is joined. dHpg = N[C@@H](C(=O)O)c1ccc(O)cc1; dChg = N[C@@H](C(=O)O)C1CCCCC1; dPhg = N[C@@H](C(=O)O)c1ccccc1; Boc = CC(C)(C)OC(=O)* Some results are limits rather than exact numbers.

Chain of Plasminogen (P00747 97-580 limits assumed): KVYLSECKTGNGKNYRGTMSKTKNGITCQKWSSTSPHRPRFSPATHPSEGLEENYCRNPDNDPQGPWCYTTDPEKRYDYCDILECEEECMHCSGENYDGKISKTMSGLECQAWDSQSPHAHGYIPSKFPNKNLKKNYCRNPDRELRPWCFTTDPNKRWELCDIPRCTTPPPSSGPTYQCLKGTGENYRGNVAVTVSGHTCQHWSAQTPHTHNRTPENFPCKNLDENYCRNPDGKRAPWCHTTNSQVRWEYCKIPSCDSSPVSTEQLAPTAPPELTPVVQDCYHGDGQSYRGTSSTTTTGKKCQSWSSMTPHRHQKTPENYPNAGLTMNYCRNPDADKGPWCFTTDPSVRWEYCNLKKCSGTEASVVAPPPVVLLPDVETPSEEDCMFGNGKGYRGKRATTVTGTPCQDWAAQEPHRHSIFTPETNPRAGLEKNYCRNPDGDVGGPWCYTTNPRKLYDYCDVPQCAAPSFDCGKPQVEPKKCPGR
Chain of Plasminogen (P00747 581-810 limits assumed): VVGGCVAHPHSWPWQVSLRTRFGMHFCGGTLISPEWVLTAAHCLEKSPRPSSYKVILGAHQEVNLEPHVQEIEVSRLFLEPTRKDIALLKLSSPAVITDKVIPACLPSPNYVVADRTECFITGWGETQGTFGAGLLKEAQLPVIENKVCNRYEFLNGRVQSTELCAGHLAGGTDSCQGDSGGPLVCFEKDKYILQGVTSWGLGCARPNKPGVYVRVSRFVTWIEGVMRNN
Chain of Serine protease 1 (P07477 whole entry): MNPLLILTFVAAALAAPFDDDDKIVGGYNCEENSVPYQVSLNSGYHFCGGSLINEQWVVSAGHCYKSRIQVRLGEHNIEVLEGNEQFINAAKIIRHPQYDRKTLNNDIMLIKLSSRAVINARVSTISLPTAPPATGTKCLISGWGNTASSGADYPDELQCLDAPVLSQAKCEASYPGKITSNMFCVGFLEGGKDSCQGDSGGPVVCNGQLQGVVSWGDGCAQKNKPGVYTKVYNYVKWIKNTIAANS
Chain of Coagulation factor X (Bos taurus) (P00743 whole entry, looked up): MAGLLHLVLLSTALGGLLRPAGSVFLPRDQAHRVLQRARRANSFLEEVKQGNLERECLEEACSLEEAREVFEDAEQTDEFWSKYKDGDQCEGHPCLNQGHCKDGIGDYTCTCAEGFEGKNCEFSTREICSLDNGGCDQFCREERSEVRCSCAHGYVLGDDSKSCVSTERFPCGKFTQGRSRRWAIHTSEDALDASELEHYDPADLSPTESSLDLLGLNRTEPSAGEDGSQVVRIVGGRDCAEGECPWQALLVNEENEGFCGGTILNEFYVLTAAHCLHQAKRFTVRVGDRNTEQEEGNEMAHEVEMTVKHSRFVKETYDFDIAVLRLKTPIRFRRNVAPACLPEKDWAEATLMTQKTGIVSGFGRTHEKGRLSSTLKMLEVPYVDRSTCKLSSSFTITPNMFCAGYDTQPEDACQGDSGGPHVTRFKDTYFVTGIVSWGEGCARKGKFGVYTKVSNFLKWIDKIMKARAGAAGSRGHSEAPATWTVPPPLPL

The pIC50 is −log10 of the IC50, conventionally taken in molar units. Take `CC(C)(C)OC(=O)N[C@H](C(=O)N1CCC[C@H]1C(=O)N[C@H](C=O)CCCN=C(N)N)c1ccc(F)cc1`: the negative logarithm of the IC50 (pIC50) at Prothrombin (Bos taurus) was 7.07; against Serine protease 1 it was 7.62; on Plasminogen it was 6.11; in assay [2], 5.17. Besides, the Selectivity ratio was 9 in assay [1] and 1100 in assay [3].
In the case of `CC(C)(C)OC(=O)N[C@@H](C(=O)N1CCC[C@H]1C(=O)NC(C=O)CCCN=C(N)N)c1ccc2ccccc2c1` (some centres not stated), the pIC50 was 7.74 on Prothrombin (Bos taurus), 8.05 against Serine protease 1, 7.26 against Plasminogen and 7.30 in assay [2]. Also, the Selectivity ratio came to 3 in assay [1] and 670 in assay [3].
In the case of `CC(C)(C)OC(=O)N[C@@H](C(=O)N1CCC[C@H]1C(=O)NC(C=O)CCCNC(=N)N)c1cccc2ccccc12` (some centres not stated), the pIC50 at Prothrombin (Bos taurus) is 7.64; at Serine protease 1 it was 7.85; on Plasminogen, 6.21; in assay [2], 5.85.
For the compound `CC(C)(C)OC(=O)N[C@H](Cc1ccccc1)C(=O)N1CCC[C@H]1C(=O)N[C@H](C=O)CCCN=C(N)N`, the pIC50 on Prothrombin (Bos taurus) was 7.35; against Serine protease 1, 7.85; on Plasminogen, 6.72; in assay [2], 5.80. For the same compound, the Selectivity ratio in assay [1] came out at 4; in assay [3], 20.
With `CC(C)(C)OC(=O)NC(C(=O)N1CCC[C@H]1C(=O)NC(C=O)CCCN=C(N)N)c1cccc(C(F)(F)F)c1` (some centres not stated), the pIC50 at Prothrombin (Bos taurus) was 7.57; at Serine protease 1, 7.72; at Plasminogen, 6.89; in assay [2] it was 5.85. The Selectivity ratio in assay [1] came to 5; in assay [3], 560.
For the compound `CC[C@H](C(=O)N1CCC[C@H]1C(=O)NC(C=O)CCCNC(=N)N)c1ccccc1` (some centres not stated), the pIC50 is 6.89 against Prothrombin (Bos taurus), 6.46 at Serine protease 1, 4.68 on Plasminogen and 4.48 in assay [2].
Taken in the same sequence, the figures for `CN[C@@H](C(=O)N1CCC[C@H]1C(=O)N[C@H](C=O)CCCNC(=N)N)c1ccccc1` were 7.74, 7.74, 6.31 and 5.66.
Turning to `CC(C)(C)OC(=O)N[C@@H](C(=O)N1CCC[C@H]1C(=O)NC(C=O)CCCN=C(N)N)c1cccc2ccccc12` (some centres not stated), the Selectivity ratio was found to be 30 in assay [1] and 870 in assay [3].
The matching figures for `CC[C@H](C(=O)N1CCC[C@H]1C(=O)NC(C=O)CCCN=C(N)N)c1ccccc1` (some centres not stated): 160 and above 800.
Turning to `CC(C)(C)OC(=O)N[C@@H](C(=O)N1CCC[C@H]1C(=O)N[C@H](C=O)CCCN=C(N)N)c1ccccc1` (Boc-[dPhg]-Pro-Arg-aldehyde), the negative logarithm of the IC50 (pIC50) is 7.80 at Prothrombin (Bos taurus), 8.01 against Serine protease 1, 7.01 on Plasminogen and 6.59 in assay [2]. Further, the Selectivity ratio in assay [1] was 6; in assay [3] it was 540.
For `C[C@@H](C(=O)N1CCC[C@H]1C(=O)NC(C=O)CCCN=C(N)N)c1ccccc1` (some centres not stated), the negative-log IC50 (pIC50) against Prothrombin (Bos taurus) was 5.29; at Serine protease 1 it was 6.05; against Plasminogen it was 4.39; in assay [2], 4.09. Moreover, the Selectivity ratio in assay [1] was 8.
Regarding `CC(C)(C)OC(=O)N[C@@H](C(=O)N1CCC[C@H]1C(=O)N[C@H](C=O)CCCN=C(N)N)c1ccc(F)cc1`, the pIC50 on Prothrombin (Bos taurus) is 7.52; on Serine protease 1, 7.72; on Plasminogen it was 7.07; in assay [2], 5.80. Also, the Selectivity ratio turned out to be 4 in assay [1] and 600 in assay [3].
Take `N=C(N)NCCC[C@@H](C=O)NC(=O)[C@@H]1CCCN1C(=O)C1CCc2ccccc2N1` (some centres not stated): the pIC50 was 5.51 on Prothrombin (Bos taurus), 6.24 against Serine protease 1, 4.82 against Plasminogen and 4.92 in assay [2]. In addition, the Selectivity ratio in assay [1] is 5; in assay [3], 210.
`CC(C)(C)OC(=O)NC(C(=O)N1CCC[C@H]1C(=O)NC(C=O)CCCN=C(N)N)c1ccc(Cl)c(Cl)c1` (some centres not stated): the Selectivity ratio was 6 in assay [1] and 1100 in assay [3].
On to `CO[C@H](C(=O)N1CCC[C@H]1C(=O)NC(C=O)CCCN=C(N)N)c1ccccc1` (some centres not stated), for which the negative-log IC50 (pIC50) against Prothrombin (Bos taurus) was 6.60; against Plasminogen, 4.82; in assay [2], 4.57. Further, the Selectivity ratio worked out at 60 in assay [1] and 3400 in assay [3].
For the compound `C[C@H](C(=O)N1CCC[C@H]1C(=O)NC(C=O)CCCNC(=N)N)c1ccccc1` (some centres not stated), the negative-log IC50 (pIC50) was 7.03 against Prothrombin (Bos taurus), 6.74 against Serine protease 1, 4.74 at Plasminogen and 4.51 in assay [2].
Regarding `CN[C@@H](C(=O)N1CCC[C@H]1C(=O)N[C@H](C=O)CCCN=C(N)N)c1ccccc1`, the results for the Selectivity ratio in assay [1] and in assay [3] were 30 and 2300, respectively.
Regarding `N=C(N)NCCC[C@@H](C=O)NC(=O)[C@@H]1CCCN1C(=O)[C@H]1Cc2ccccc2CN1`, the pIC50 on Prothrombin (Bos taurus) was 7.60; at Serine protease 1, 7.72; in assay [2], 5.39.
For the compound `CC(C)(C)OC(=O)N[C@@H](C(=O)N1CCC[C@H]1C(=O)N[C@H](C=O)CCCN=C(N)N)c1ccsc1`, the pIC50 at Prothrombin (Bos taurus) was 7.14; against Serine protease 1, 7.89; at Plasminogen, 6.82; in assay [2] it was 6.72. The Selectivity ratio in assay [1] came to 2; in assay [3], 180.
For the compound `CC(C)(C)OC(=O)N[C@@H](C(=O)N1CCC[C@H]1C(=O)N[C@H](C=O)CCCN=C(N)N)c1ccc(O)cc1` (Boc-[dHpg]-Pro-Arg-aldehyde), the pIC50 at Prothrombin (Bos taurus) is 7.05; on Serine protease 1, 7.77; at Plasminogen, 7.03; in assay [2], 6.70. The values for the Selectivity ratio in assay [1] and in assay [3] were 1 and 180, respectively.
Take `NC(N)=NCCC[C@@H](C=O)NC(=O)[C@@H]1CCCN1C(=O)[C@H](N)c1ccccc1` (H-[dPhg]-Pro-Arg-aldehyde): the negative-log IC50 (pIC50) against Prothrombin (Bos taurus) is 7.74; at Serine protease 1, 7.72; at Plasminogen, 6.04; in assay [2] it was 5.80. Also, the Selectivity ratio in assay [1] came to 50; in assay [3], 2200.
Turning to `CC(C)(C)OC(=O)N[C@H](C(=O)N1CCC[C@H]1C(=O)NC(C=O)CCCN=C(N)N)c1cccc2ccccc12` (some centres not stated), in assay [1], the Selectivity ratio amounted to 3.
Consider `CC(C)(C)OC(=O)N[C@@H](C(=O)N1CCC[C@H]1C(=O)N[C@H](C=O)CCCN=C(N)N)C1CCCCC1` (Boc-[dChg]-Pro-Arg-aldehyde), for which the pIC50 on Prothrombin (Bos taurus) is 7.92; against Serine protease 1, 7.89; against Plasminogen, 7.09; in assay [2], 7.09. The Selectivity ratio in assay [1] turned out to be 7; in assay [3], 190.
Consider `CC(C)(C)OC(=O)N[C@H](C(=O)N1CCC[C@H]1C(=O)NC(C=O)CCCNC(=N)N)c1cccc2ccccc12` (some centres not stated), for which the pIC50 against Prothrombin (Bos taurus) was 7.26; on Serine protease 1, 7.54; against Plasminogen it was 6.74; in assay [2], 6.68.
For `CC(C)(C)OC(=O)NC(C(=O)N1CCC[C@H]1C(=O)NC(C=O)CCCNC(=N)N)c1ccc(Cl)c(Cl)c1` (some centres not stated), the negative logarithm of the IC50 (pIC50) is 7.55 on Prothrombin (Bos taurus), 7.82 against Serine protease 1, 6.74 against Plasminogen and 7.16 in assay [2].
Turning to `C[C@H](C(=O)N1CCC[C@H]1C(=O)NC(C=O)CCCN=C(N)N)c1ccccc1` (some centres not stated), the figures for the Selectivity ratio in assay [1] and in assay [3] were 190 and above 100, respectively.
For `N=C(N)NCCC[C@@H](C=O)NC(=O)[C@@H]1CCCN1C(=O)[C@@H]1NCCc2ccccc21`, the figures for the negative-log IC50 (pIC50) against Prothrombin (Bos taurus), against Serine protease 1 and against Plasminogen were 7.72, 7.64 and 5.82, respectively.

The values above are taken from ChEMBL document CHEMBL1126581 (J Med Chem, 1993).
